Measured values published in ChEMBL document CHEMBL3124806, “Imidazopyridine-fused [1,3]-diazepinones: synthesis and antiproliferative activity” (Eur J Med Chem, 2014).
The source made the active and inactive calls. No cut-off for these calls is given here.

How the values were obtained:
[1] = Cytotoxicity against human CAL-1 cells assessed as reduction in cell growth at 1 to 10 uM after 48 hrs by MTT assay relative to untreated control; type: functional; set-up: scale not given: the % may be the effect or the level left
In short: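 CAL1 melanoma cells grown in DMEM with 2 mM L-glutamine and 10% FCS at 37 °C, 5% CO2. Seeded at 10^4 cells/well, grown 24 h, then treated 48 h across 100–0.01 μM (compounds dissolved in medium). Read-out: 0.5 mg mL⁻¹ MTT for 4 h, crystals dissolved in EtOH/DMSO 1:1, absorbance at 540 nm.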

HCC 2998 = experiment: Cytotoxicity against human HCC2998 cells after 48 hrs by SRB assay; type: functional; conditions: HCC 2998, 48 h
In short: (§1)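 NCI-60 five-dose testing, 100 to 0.01 µM, under a 48 h continuous-exposure protocol. Growth estimated by SRB protein assay, read spectrophotometrically against untreated controls; IC50 derived from the dose-response.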

MDA-MB-435 [2] = experiment: Induction of apoptosis in human MDA-MB-435 cells assessed as dispersed and rounded cells at 5 uM after 20 hrs by Hoechst 33342 staining-based phase-contrast microscopy; type: functional, cell-based
In short: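 MDA-MB-435 human melanoma cells were grown in Ham's F12/DMEM (1:1) with 10% FCS and antibiotics at 37 °C under 5% CO₂. Cells were exposed to 5 μM compound or left untreated. They were imaged by phase-contrast microscopy 20 h after treatment.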

[3] = Cytotoxicity against human UACC257 cells after 48 hrs by SRB assay; type: functional; conditions: UACC-257, 48 h
In short: (§2)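 NCI-60 five-dose mode on the full human tumour line panel. Concentrations ran from 100 to 0.01 µM with 48 h continuous exposure. Growth was estimated by SRB protein staining against untreated controls, and IC50 values were derived from the dose–response.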

[4] = Cytotoxicity against human NCI-ADR-RES cells after 48 hrs by SRB assay; type: functional
In short: (§3)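 NCI-60 five-dose screen: cells exposed continuously for 48 h across 100 to 0.01 µM. Growth or viability estimated by sulforhodamine B protein staining, read spectrophotometrically against untreated controls; IC50 taken from the dose-response.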

NCI-H23 = experiment: Cytotoxicity against human NCI-H23 cells after 48 hrs by SRB assay; type: functional; conditions: NCI-H23, 48 h; in short: as §3
SNB-19 = experiment: Cytotoxicity against human SNB19 cells after 48 hrs by SRB assay; type: functional; conditions: SNB-19, 48 h; in short: as §2
SK-MEL-28 = experiment: Cytotoxicity against human SK-MEL-28 cells after 48 hrs by SRB assay; type: functional; conditions: SK-MEL-28, 48 h; in short: as §3
[5] = biological target: Cyclin-dependent kinase 1 (Homo sapiens) (UniProt P06493); experiment: Inhibition of human CDK1 at 10 uM
In short: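 Kinase selectivity panel of 19 protein tyrosine kinases and 30 serine/threonine kinases, run by a contract lab (CEREP). Each compound was tested at a single dose of 10 μM in duplicate.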

HCT-15 = experiment: Cytotoxicity against human HCT15 cells after 48 hrs by SRB assay; type: functional; conditions: HCT-15, 48 h; in short: as §1
M14 = experiment: Cytotoxicity against human M14 cells after 48 hrs by SRB assay; type: functional; conditions: M14, 48 h; in short: as §1
SR = experiment: Cytotoxicity against human SR cells after 48 hrs by SRB assay; type: functional; in short: as §2
SN12C = experiment: Cytotoxicity against human SN12C cells after 48 hrs by SRB assay; type: functional; in short: as §2
CCRF-CEM = experiment: Cytotoxicity against human CCRF-CEM cells after 48 hrs by SRB assay; type: functional; in short: as §1
BT-549 = experiment: Cytotoxicity against human BT549 cells after 48 hrs by SRB assay; type: functional; conditions: BT-549, 48 h; in short: as §1
MDA-MB-435 [6] = experiment: Cell cycle arrest in human MDA-MB-435 cells assessed as accumulation at S phase at 5 uM after 48 hrs by propidium iodide staining-based FACS analysis (reference value: 22.8%); type: functional
MDA-MB-435 [7] = experiment: Cytotoxicity against human MDA-MB-435 cells at 5 uM after 24 hrs by MTT assay; type: functional
In short: (§4)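 MDA-MB-435 cells in DMEM/Ham's F12 (1:1) with 10% FCS, 37 °C, 5% CO2. Time course at a fixed 5 µM, incubated 8, 16, 24 or 48 h. Viability then read by MTT reduction (0.5 mg/mL, 4 h), formazan dissolved in EtOH/DMSO, absorbance at 540 nm, as percent living cells.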

MDA-MB-435 [8] = experiment: Cytotoxicity against human MDA-MB-435 cells at 5 uM after 8 hrs by MTT assay; type: functional; in short: as §4
MDA-MB-435 [9] = experiment: Induction of apoptosis in human MDA-MB-435 cells assessed as alterations in stress action fibre aggregation at 5 uM after 20 hrs by Hoechst 33342 staining-based […] microscopy; type: functional, cell-based
In short: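 MDA-MB-435 cells were grown for 24 h, then treated with or without 5 μM compound for 20 h. Cells were fixed for 20 min and permeabilised with 0.2% Triton X-100 for 4 min at room temperature. Actin was stained with a mouse anti-actin antibody and an Alexa Fluor 568 anti-mouse antibody, each for 1 h at RT. Nuclei were counterstained with Hoechst 33342, and cells were imaged by confocal microscopy.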

HCT-116 = experiment: Cytotoxicity against human HCT116 cells after 48 hrs by SRB assay; type: functional; conditions: HCT-116, 48 h; in short: as §1
COLO 205 = experiment: Cytotoxicity against human COLO205 cells after 48 hrs by SRB assay; type: functional; conditions: COLO 205, 48 h; in short: as §1
A498 = experiment: Cytotoxicity against human A498 cells after 48 hrs by SRB assay; type: functional; conditions: A498, 48 h; in short: as §1
NCI-H322M = experiment: Cytotoxicity against human NCI-H322M cells after 48 hrs by SRB assay; type: functional; in short: as §3
IGROV-1 = experiment: Cytotoxicity against human IGROV1 cells after 48 hrs by SRB assay; type: functional; conditions: IGROV-1, 48 h; in short: as §1
[10] = Cytotoxicity against human UO31 cells after 48 hrs by SRB assay; type: functional; conditions: UO-31, 48 h; in short: as §2
[11] = read-out: LC50 (the source's name)

Cyclin-dependent kinase 1 (Homo sapiens), sequence (P06493 whole entry, looked up): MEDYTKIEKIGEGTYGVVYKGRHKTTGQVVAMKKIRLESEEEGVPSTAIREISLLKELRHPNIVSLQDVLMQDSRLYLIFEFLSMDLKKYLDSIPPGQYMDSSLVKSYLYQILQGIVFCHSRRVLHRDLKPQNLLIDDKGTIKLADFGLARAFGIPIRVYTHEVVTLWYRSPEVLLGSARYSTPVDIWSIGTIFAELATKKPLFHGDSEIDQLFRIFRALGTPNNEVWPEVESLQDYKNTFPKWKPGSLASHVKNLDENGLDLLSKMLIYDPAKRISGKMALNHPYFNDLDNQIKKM

C[C@@H]1NC(c2ccccc2)=Nc2nc3ccccn3c2C1=O
Activity [1]: 20%

C[C@@H]1NC(c2ccc(Br)cc2)=Nc2nc3ccccn3c2C1=O
GI50 (HCC 2998): 21.9 µM
TGI (HCC 2998): > 100 µM
CC50 (HCC 2998; [11]): > 100 µM
Activity (MDA-MB-435 [2]): Active
GI50 [3]: 35.2 µM
TGI [3]: > 100 µM
CC50 [3, 11]: > 100 µM
GI50 [4]: 7.45 µM
TGI [4]: > 100 µM
CC50 [4, 11]: > 100 µM
GI50 (NCI-H23): 25.4 µM
TGI (NCI-H23): > 100 µM
CC50 (NCI-H23; [11]): > 100 µM
GI50 (SNB-19): 7.45 µM
TGI (SNB-19): > 100 µM
CC50 (SNB-19; [11]): > 100 µM
GI50 (SK-MEL-28): 9.51 µM
TGI (SK-MEL-28): > 100 µM
CC50 (SK-MEL-28; [11]): > 100 µM
inhibition [5]: inactive
GI50 (HCT-15): 3.64 µM
TGI (HCT-15): > 100 µM
CC50 (HCT-15; [11]): > 100 µM
GI50 (M14): 3.2 µM
TGI (M14): 48.2 µM
CC50 (M14; [11]): > 100 µM
GI50 (SR): 2.42 µM
TGI (SR): > 100 µM
CC50 (SR; [11]): > 100 µM
GI50 (SN12C): 17.6 µM
TGI (SN12C): > 100 µM
CC50 (SN12C; [11]): > 100 µM
GI50 (CCRF-CEM): 6.56 µM
TGI (CCRF-CEM): > 100 µM
CC50 (CCRF-CEM; [11]): > 100 µM
GI50 (BT-549): 5.49 µM
TGI (BT-549): > 100 µM
CC50 (BT-549; [11]): > 100 µM
Activity (MDA-MB-435 [6]): 30.8%
Activity (MDA-MB-435 [7]): 10%
Activity (MDA-MB-435 [8]): 35%
Activity (MDA-MB-435 [9]): Active
GI50 (HCT-116): 4.04 µM
TGI (HCT-116): > 100 µM
CC50 (HCT-116; [11]): > 100 µM
GI50 (COLO 205): 1.87 µM
TGI (COLO 205): 4.75 µM
CC50 (COLO 205; [11]): 95.8 µM
GI50 (A498): 3.26 µM
TGI (A498): 38.2 µM
CC50 (A498; [11]): > 100 µM
GI50 (NCI-H322M): 23.6 µM
TGI (NCI-H322M): > 100 µM
CC50 (NCI-H322M; [11]): > 100 µM
GI50 (IGROV-1): 51.9 µM
TGI (IGROV-1): > 100 µM
CC50 (IGROV-1; [11]): > 100 µM
GI50 [10]: 8.11 µM
TGI [10]: > 100 µM
CC50 [10, 11]: > 100 µM
